Among the data in PubChem BioAssay AID493090 (Southern Research Specialized Biocontainment Screening …, 2011) are CC50 values, retold here.

The subject of the assay is HEp-2 viability, luminescence cytotoxicity counter-screen. The assay can be described thus: HEp-2 cell cytotoxicity, dose response, cytotoxicity control for RSV inhibitor project, synthesized compounds, set 5 (AID 493090). In outline:
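Test system: HEp-2 human cell line, uninfected, for cytotoxicity / Times: compound exposure of cells for 6 days at 37 °C / Measured by: CellTiter-Glo luminescence / Measure: % viability vs cell controls, CC50 from constrained four-parameter fit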

Activity calls are given as the source filed them.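 The calls were made as follows: active = cell viability under 70% at any tested concentration, a measure not printed in our tables; inactive = the rest.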 Some results are limits rather than exact numbers.

`CC(=O)c1ccccc1NC(=O)[C@@H]1CCCN1S(=O)(=O)c1cccc2cccnc12`: the CC50 is > 50 µM (inactive).

Regarding `Cc1ncccc1NC(=O)[C@@H]1CCCN1S(=O)(=O)c1cccc2cccnc12`, the CC50 is > 50 µM (inactive).

Take `CCOC(=O)c1ccc2[nH]c3c(c2c1)CN(C)CC3`: the CC50 was > 50 µM (inactive).

Regarding `COCCCNC(=O)c1ccc(Cn2c(=O)c3ccccc3n(Cc3ccc(C)cc3)c2=O)cc1`, the CC50 is > 50 µM (inactive).

What is called CC50 is the concentration giving 50% cytotoxicity.
